Measurements from ChEMBL document CHEMBL1155120, “Synthesis of 4-oxo-4,7-dihydrofuro[2,3-b]pyridine-5-carboxamides with broad-spectrum human herpesvirus polymerase inhibition” (Bioorg Med Chem Lett, 2008).
Converted amounts (≈) assume the structure as drawn.

What was measured:
[1] = Inhibition of HCMV DNA polymerase by scintillation proximity assay; set-up: species or system Human betaherpesvirus 5
How it was run: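 Scintillation proximity assay with purified HCMV DNA polymerase, measuring incorporation of ³H-labelled nucleotide into template-primer. IC50 values are means of at least two experiments, with standard deviation where given.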

[2] = molecular target: T1, DNA polymerase catalytic subunit (Human herpesvirus 1 (strain KOS) (HHV-1) (Human herpes simplex virus1), UniProt P04292); assay: Inhibition of HSV1 DNA polymerase by scintillation proximity assay; set-up: species or system Human alphaherpesvirus 1
T1 sequence (P04292 whole entry): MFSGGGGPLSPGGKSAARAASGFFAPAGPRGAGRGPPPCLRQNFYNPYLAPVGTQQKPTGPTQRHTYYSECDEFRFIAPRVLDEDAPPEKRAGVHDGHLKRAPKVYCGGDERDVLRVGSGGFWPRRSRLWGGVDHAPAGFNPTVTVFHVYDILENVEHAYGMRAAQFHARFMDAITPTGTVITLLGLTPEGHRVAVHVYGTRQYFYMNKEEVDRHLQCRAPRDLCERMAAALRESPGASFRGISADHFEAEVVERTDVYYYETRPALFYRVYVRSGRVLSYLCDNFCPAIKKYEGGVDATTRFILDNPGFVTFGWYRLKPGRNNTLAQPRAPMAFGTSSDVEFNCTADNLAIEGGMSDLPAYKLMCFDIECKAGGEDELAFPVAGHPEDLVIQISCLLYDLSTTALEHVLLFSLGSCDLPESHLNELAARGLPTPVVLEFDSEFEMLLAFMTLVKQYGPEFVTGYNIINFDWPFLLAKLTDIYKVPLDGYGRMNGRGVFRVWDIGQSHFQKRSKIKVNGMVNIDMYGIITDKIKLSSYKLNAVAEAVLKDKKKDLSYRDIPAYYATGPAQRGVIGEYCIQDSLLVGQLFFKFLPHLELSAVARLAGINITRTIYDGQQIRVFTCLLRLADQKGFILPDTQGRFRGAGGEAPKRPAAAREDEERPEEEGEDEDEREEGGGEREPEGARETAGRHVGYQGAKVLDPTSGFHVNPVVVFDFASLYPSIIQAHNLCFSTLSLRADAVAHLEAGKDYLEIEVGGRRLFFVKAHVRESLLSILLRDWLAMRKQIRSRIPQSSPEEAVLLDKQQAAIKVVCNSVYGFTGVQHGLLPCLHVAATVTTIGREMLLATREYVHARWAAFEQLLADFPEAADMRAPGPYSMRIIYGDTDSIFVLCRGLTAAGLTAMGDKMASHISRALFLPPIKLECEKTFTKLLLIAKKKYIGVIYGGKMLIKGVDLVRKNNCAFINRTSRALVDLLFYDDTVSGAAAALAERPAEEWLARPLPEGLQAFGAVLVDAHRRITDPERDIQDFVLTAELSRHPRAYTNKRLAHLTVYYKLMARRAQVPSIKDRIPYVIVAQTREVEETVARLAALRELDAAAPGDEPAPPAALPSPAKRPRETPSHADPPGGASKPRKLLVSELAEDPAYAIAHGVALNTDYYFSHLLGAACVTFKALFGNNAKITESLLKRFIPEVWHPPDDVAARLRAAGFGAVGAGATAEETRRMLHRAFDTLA

[3] = Inhibition of VZV DNA polymerase by scintillation proximity assay; set-up: species or system Human alphaherpesvirus 3
[4] = Inhibition of human polymerase alpha by scintillation proximity assay
[5] = Inhibition of human polymerase delta by scintillation proximity assay
Human alphaherpesvirus 1 = assay: Antiviral activity against HSV1 KOS by plaque reduction assay; assay type: functional, organism-based; settings: Human alphaherpesvirus 1, KOS
How it was run: (§1)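 Plaque reduction assays used HCMV Davis strain and HSV-1 KOS strain. IC50 values are means of at least two experiments, with standard deviation where given.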

[6] = Inhibition of human polymerase gamma by scintillation proximity assay
Human betaherpesvirus 5 = assay: Antiviral activity against HCMV Davis by plaque reduction assay; assay type: functional, organism-based; settings: Human betaherpesvirus 5, Davis; how it was run: as §1
Human alphaherpesvirus 3 = assay: Antiviral activity against VZV Webster by plaque reduction assay; assay type: functional, organism-based; settings: Human alphaherpesvirus 3, Webster
[7] = Cytotoxicity against HFF cells after 3 days by neutral red dye uptake assay; assay type: cell-based; settings: human
How it was run: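 Uninfected, replicating HFF cells were seeded as subconfluent monolayers and exposed to compound for 3 days.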

Human gammaherpesvirus 4 = assay: Antiviral activity against EBV lytic replication in GG68 cells after 72 hrs by Southern blot analysis; assay type: functional, organism-based; settings: human gammaherpesvirus 4, GG68, 72 h
[8] = Aqueous solubility of the compound; assay type: physicochemical
[9] = Oral bioavailability in rat; assay type: ADME, organism-based; settings: in vivo
How it was run: (§2)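 Dosing was intravenous at 5 mg/kg and oral at 15 mg/kg. The vehicle was 80/20 PEG400/0.01 M methanesulfonic acid.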

[10] = Oral bioavailability in dog; assay type: ADME, organism-based, Canis lupus familiaris; settings: in vivo; how it was run: as §2

SMILES | IC50 [1] [nM] | IC50 (Human betaherpesvirus 5) [nM] | other results
CN(Cc1cc2c(=O)c(C(=O)NCc3ccc(Cl)cc3)cn(C)c2o1)C[C@@H](O)c1ccccn1 | 220 | 170 | IC50 [2]: 350 nM; IC50 [3]: 100 nM; IC50 [4]: > 20000 nM; IC50 [5]: > 20000 nM; IC50 (Human alphaherpesvirus 1): 5400 nM; IC50 [6]: > 20000 nM; IC50 (Human alphaherpesvirus 3): 90 nM; CC50 at 72 h [7]: > 100000 nM
CN(Cc1cc2c(=O)c(C(=O)NCc3ccc(Cl)cc3)cn(C)c2o1)C[C@@H](O)c1cnccn1 | 220 | 28 | –
CN(Cc1cc2c(=O)c(C(=O)NCc3ccccc3)cn(C)c2o1)C[C@@H](O)c1ccco1 | 11400 | – | –
CCCn1cc(C(=O)NCc2ccc(Cl)cc2)c(=O)c2cc(CN(C)C[C@@H](O)c3ccco3)oc21 | 1120 | – | –
CN(Cc1cc2c(=O)c(C(=O)NCc3ccc(F)cc3)cn(C)c2o1)C[C@@H](O)c1ccco1 | 610 | – | –
CN(Cc1cc2c(=O)c(C(=O)NCc3ccc(Cl)cc3)cn(-c3ccccc3)c2o1)C[C@@H](O)c1ccco1 | 830 | – | –
CN(Cc1cc2c(=O)c(C(=O)NCc3ccc(Cl)cc3)cn(CCc3ccccc3)c2o1)C[C@@H](O)c1ccco1 | 690 | – | –
O=C(O)P(=O)(O)O [FOSCARNET] | – | – | IC50 [6]: < 280 nM
CN(Cc1cc2c(=O)c(C(=O)NCc3ccc(Cl)cc3)cn(C)c2o1)C[C@@H](O)c1ncccn1 | 170 | 360 | –
CN(Cc1cc2c(=O)c(C(=O)NCc3ccc(C(F)(F)F)cc3)cn(C)c2o1)C[C@@H](O)c1ccco1 | 6450 | – | –
Nc1nc(O)c2ncn(COC(CO)CO)c2n1 [GANCICLOVIR] | – | – | CC50 at 72 h [7]: > 100000 nM
CCN(CC)CCn1cc(C(=O)NCc2ccc(Cl)cc2)c(=O)c2cc(CN(C)C[C@@H](O)c3ccco3)oc21 | 3920 | – | –
Nc1nc2c(ncn2COCCO)c(=O)[nH]1 [ACYCLOVIR] | – | > 20000 | CC50 at 72 h [7]: > 100000 nM
Cc1ccc(CNC(=O)c2cn(C)c3oc(CN(C)C[C@@H](O)c4ccco4)cc3c2=O)cc1 | 3140 | – | –
CN(Cc1cc2c(=O)c(C(=O)NCc3ccc(Br)cc3)cn(C)c2o1)C[C@@H](O)c1ccco1 | 340 | – | –
CN(Cc1cc2c(=O)c(C(=O)NCc3ccc(Cl)cc3)cn(C)c2o1)C[C@@H](O)c1ccco1 | 76 | 26 | IC50 [2]: 220 nM; IC50 [3]: 78 nM; IC50 [4]: > 20000 nM; IC50 [5]: > 20000 nM; IC50 (Human alphaherpesvirus 1): 4300 nM; IC50 [6]: > 20000 nM; IC50 (Human alphaherpesvirus 3): 20 nM; IC50 (Human gammaherpesvirus 4): 400 nM; CC50 at 72 h [7]: > 100000 nM; solubility [8]: 60 µM (≈ 28.2 µg/mL); bioavailability [9]: 67%; bioavailability [10]: 76%
CN(Cc1cc2c(=O)c(C(=O)NCc3ccc(Cl)cc3)cn(-c3ccccn3)c2o1)C[C@@H](O)c1ccco1 | 140 | 50 | –
CN(Cc1cc2c(=O)c(C(=O)NCc3ccc(F)c(F)c3)cn(C)c2o1)C[C@@H](O)c1ccco1 | 1020 | – | –
CN(Cc1cc2c(=O)c(C(=O)NCc3ccc(Cl)cc3)cn(C3CC3)c2o1)C[C@@H](O)c1ccco1 | 420 | 1200 | –
CN(Cc1cc2c(=O)c(C(=O)NCc3ccc(Cl)cc3)cn(C)c2s1)C[C@@H](O)c1ccccn1 | – | – | IC50 (Human gammaherpesvirus 4): 200 nM
CCn1cc(C(=O)NCc2ccc(Cl)cc2)c(=O)c2cc(CN(C)C[C@@H](O)c3ccco3)oc21 | 510 | 700 | –
